# Sampled rows, rich in hits. Any-hit rate of the full collection: about 4.1%.
# RGS4 act: RGS4 potentiators or activators, primary screen, cell-based, HEK293 M3R inducible RGS4, calcium flux; carbachol calcium flux Fluo4; hits give low values; B-score at 10 µM; AID 463111, 2010; 310,000 compounds, 0.92% hits;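 active means B-score of the integrated calcium signal more than 4 SD below the library mean, with starting fluorescence not abnormally high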;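 further: negative B-score means reduced calcium response which marks RGS4 activation or potentiation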
#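 Assay system: HEK293 FlpIn-TREx cells, stable M3R, doxycycline-inducible RGS4 / Probe or stimulus: carbachol, ECmax concentration / Times: overnight RGS4 induction, 30 min dye load 37 °C, 20 min compound RT / Signal: kinetic calcium fluorescence imaging with Fluo4-AM dye, 2 µM / Measure: Agonist-evoked peak-minus-minimum fluorescence over baseline, integrated ratio, B score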
# Kir21 block: inhibitors of mouse Kir2.1 inward-rectifier potassium channel; Inward rectifier potassium channel 2 (Mus musculus), P35561; HEK293-Kir2.1, FluxOR thallium flux fluorescence; hits give low values; B-score at 10 µM; 310,000 compounds, 0.85% hits;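 active means fluorescence ratio B-score at or below minus 3 SD of library scores, with starting-brightness B-score within 2 SD, cut at about -4.2 in these data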;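 further: channel flux triggered by added potassium and thallium sulfate stimulus; B-score of peak minus minimum fluorescence over baseline after thallium stimulus; more negative B-score means stronger Kir2.1 block with less thallium influx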
# Target sequence (P35561 whole entry, looked up): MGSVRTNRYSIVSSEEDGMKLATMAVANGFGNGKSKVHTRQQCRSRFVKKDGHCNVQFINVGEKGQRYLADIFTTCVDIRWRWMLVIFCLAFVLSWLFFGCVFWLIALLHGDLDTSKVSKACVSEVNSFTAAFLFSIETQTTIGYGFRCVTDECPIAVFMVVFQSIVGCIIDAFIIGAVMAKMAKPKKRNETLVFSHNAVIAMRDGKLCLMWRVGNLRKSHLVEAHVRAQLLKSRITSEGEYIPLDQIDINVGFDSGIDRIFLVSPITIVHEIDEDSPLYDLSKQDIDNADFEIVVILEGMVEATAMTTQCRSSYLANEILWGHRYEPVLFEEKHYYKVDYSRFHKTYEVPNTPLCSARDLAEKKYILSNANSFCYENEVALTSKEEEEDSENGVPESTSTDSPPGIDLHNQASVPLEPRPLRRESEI
# RGS4 block: RGS4 inhibitors, primary screen, cell-based, HEK293 M3R inducible RGS4, calcium flux; 310,000 compounds, 0.45% hits; Regulator of G-protein signaling 4 (Homo sapiens), P49798; B-score at 10 µM; Fluo-4 calcium flux; hits give high values; triggered by carbachol at its EC20; AID 463165, 2010;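 active means B-score, a plate-corrected calcium signal, over three deviations above library mean, with baseline fluorescence within five deviations of library mean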;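 further: RGS4 expression induced by doxycycline in cells with stable M3 receptor; B-score is computed from the integrated fluorescence ratio over baseline after carbachol; higher B-score means a larger calcium signal and so more RGS4 inhibition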
# Target sequence (P49798 whole entry, looked up): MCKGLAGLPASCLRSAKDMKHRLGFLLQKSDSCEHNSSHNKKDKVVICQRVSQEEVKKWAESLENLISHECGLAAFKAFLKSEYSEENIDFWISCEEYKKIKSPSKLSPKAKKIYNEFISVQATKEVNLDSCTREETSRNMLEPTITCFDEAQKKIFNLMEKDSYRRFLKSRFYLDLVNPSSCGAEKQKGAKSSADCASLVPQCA
# MrgX1 PAM: positive allosteric modulators of MrgX1, primary screen, HEK293 cells, Fluo-4 calcium flux; Mas-related G-protein coupled receptor member X1 (Homo sapiens), Q96LB2; FDSS; hits give high values; B-score at 10 µM; 310,000 compounds, 0.63% hits;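 active means plate-corrected calcium response at least 3 library SD above typical, normal starting fluorescence, not activating the receptor alone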;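 further: compound read alongside a low EC10 to EC30 dose of BAM8-22 agonist; peak minus trough fluorescence over baseline measured at the second addition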
# MrgX1 agonist: agonists of human MrgX1 receptor, primary screen, HEK293 cells, Fluo-4 calcium flux; Fluo-4 calcium fluorescence, agonist mode; hits give high values; AID 588627, 2011; 310,000 compounds, 0.44% hits; B-score at 10 µM; Mas-related G-protein coupled receptor member X1 (Homo sapiens), Q96LB2;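 active means calcium response B-score plate-corrected fluorescence ratio at least 3 library SD, with starting fluorescence B-score inside 5 SD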
#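 Material: MrgX1-expressing HEK293 cells / Dosing: compound as first of three additions / Incubation: overnight seeding, then 1 h dark dye loading / Signal: Fluo-4 NW calcium fluorescence / Evaluation: B-scored fluorescence response ratio / Benchmarks: positive and negative control wells on each plate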
# MrgX1 antag: antagonists of human MrgX1 receptor, primary screen, HEK293 cells, Fluo-4 calcium flux; BAM8-22 antagonism; hits give low values; B-score at 10 µM; 310,000 compounds, 1.3% hits;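 active means calcium-response B-score plate-corrected more than 3 library SD below zero, starting fluorescence within 5 deviations, no agonist response on first addition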;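 further: peak minus trough fluorescence over baseline after final BAM8-22 challenge near maximal dose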
# The depositor's hits bear a star; i = inactive; / = not tested or not shown; ! = a repeat was not active.
SMILES,RGS4 act,Kir21 block,RGS4 block,MrgX1 PAM,MrgX1 agonist,MrgX1 antag
CCOC(=O)N1CCN(S(=O)(=O)c2cc(Br)cnc2N)CC1,-7.44*,0.34,i,i,i,i
CN(CCC1CCOCC1)C(=O)CC1C(=O)NCCN1Cc1ccccc1F (centres undefined),i,-1.24,i,i,i,i
O=c1c2ccccc2c(/C=N/NS(=O)(=O)c2ccccc2)c(O)n1-c1ccccn1,i,0,i,i,52.5*,i
O=[N+]([O-])c1ccc(N/N=C/c2cn(-c3ccccc3)nc2-c2ccccc2)cc1,i,1.39,i,i,i,-4.54*
Cc1cc(NC(=O)CSCC(=O)Nc2ccccc2Oc2ccccc2)no1,i,-4.84*,i,i,i,i
c1ccc(Cc2noc(CN3CCCN(C4Cc5ccccc5C4)CC3)n2)cc1,-6.97*,0,i,i,i,i
CN1CCN(C(=O)CN(c2ccccc2)S(=O)(=O)N(C)C)CC1,i,1.47,i,i,i,i
N#C/C(=C\c1ccc(-c2ccc(C(=O)O)cc2)o1)C(=O)Nc1ccc(F)cc1,i,1.63,i,i,i,-4.61*
CCOc1ccc(CN(C)C(=O)c2ccc(NC(=O)CC3SC(N4CCCC4)=NC3=O)cc2)cc1 (centres undefined),i,-0.45,i,i,i,i
Cc1c(C(=O)OCC(C)(C)CN(C)C)oc2ccccc12,i,0.52,i,i,i,i
O=C(NCc1cccnc1)C1CCN(c2ccc(S(=O)(=O)N3CCOCC3)cc2Cl)CC1,i,0.84,i,i,i,i
Cc1[nH]n(-c2ccccc2)c(=O)c1C(c1ccc(O)c([N+](=O)[O-])c1)c1c(C)[nH]n(-c2ccccc2)c1=O,i,-1.04,5.06*,i,i,i
Cc1noc(C)c1COC(=O)c1ccccc1Oc1ccccc1,i,-5.07*,i,i,i,i
O=C(COc1ccc([N+](=O)[O-])cc1Cl)NCCc1ccccc1,i,0.55,i,8.95*,i,i
CC1CC(C)CN(C(=O)CSc2nc(Cc3cccs3)nc3ccccc23)C1 (centres undefined),-7.08*,-1.79,i,i,i,i
Nc1nc2c(s1)CCc1c-2cnn1-c1ccccc1,i,-4.47*,i,i,33.3*,i
CCOC(=O)c1cnc(SCC(=O)Nc2ccc(NC(C)=O)c(OC)c2)nc1N,i,0.17,i,i,i,i
CC(NS(=O)(=O)c1ccc2c(c1)OCCO2)c1ccccc1 (centres undefined),i,-1.44,i,i,i,i
COc1cccc(C=Nc2ccccc2C(=O)Nc2nccs2)c1OC,i,0.47,i,i,i,i
O=C(NCCc1ccccc1)c1cnc2n(c1=O)CCS2,i,-0.08,i,i,i,i
O=C1C2C3C=CC(C4CC34)C2C(=O)N1/N=C/c1ccc(-c2ccc(Cl)cc2[N+](=O)[O-])o1 (centres undefined),-8.49*,2.96,i,i,i,i
CC(C)[C@@H]1CC[C@@H](C)C[C@H]1OC(=O)C[n+]1cc(-c2ccc(Cl)cc2)n2c1CCCCC2,i,-8.05*,i,i,i,-7.43*
CCOc1ccc(/C=C2/C(=O)N(c3ccc(OC)cc3)C(=S)N2CC(=O)OC)cc1OCC,i,-0.17,i,i,i,-6.39*
O=C(COc1cccc(Cl)c1)NNC(=S)Nc1ccccc1,i,0.01,i,8.71*,i,i
COc1ccc(C(c2nnnn2C(C)(C)C)N2CCN(c3nc4ccccc4s3)CC2)cc1OC (centres undefined),i,2.18,i,/,/,/
SMILES,RGS4 act,Kir21 block,RGS4 block,MrgX1 PAM,MrgX1 agonist,MrgX1 antag
CC(=O)N1Cc2ccccc2C(C)CC12CCCCC2 (centres undefined),i,-7.35*,i,i,i,i
CCn1c(C)c(C(C)=O)c(N2CCCCC2)nc1=S,i,0.83,i,i,i,i
c1ccc(CNCCC(Cc2ccccc2)c2ccco2)cc1 (centres undefined),i,-11.8*,i,i,i,i
COc1ccc(/C=C/C(=O)c2ccc(Cl)cc2)c(OC)c1,i,-0.07,i,i,i,-4.89*
CN(C(=O)COC(=O)COc1ccc(Cl)cc1)C1CCCCC1,i,0.06,i,i,i,i
CC(C)c1ccc(N2C(=O)CSC23C(=O)N2CCCc4cccc3c42)cc1 (centres undefined),-7.61*,-0.5,i,i,i,i
COc1ccc(NCc2nnc(SCC(=O)NCc3ccccc3)n2-c2ccccc2OC)cc1,i,0.87,i,i,i,i
CCC(=O)N1CCN(c2cc(N3CCN(C)CC3)c(F)cc2[N+](=O)[O-])CC1,i,0.68,i,i,i,i
Cc1ccc(C(=O)NNC(=O)c2ccco2)cc1,i,-0.55,i,i,i,i
COc1ccc(Cc2nnc(SCC(=O)N(C)CC(=O)Nc3ccc(C)cc3)o2)cc1,i,0.03,i,i,i,-4.59*
CC(C)c1ccc(-c2csc(NC(=O)c3cccs3)c2C(=O)O)cc1,i,1.5,i,19*,i,-6.75*
CN(C)/C=C(/C(=O)c1ccccc1Cl)S(=O)(=O)c1ccccc1,i,1.11,i,i,i,i
Cc1ccc(-c2nc(C(=O)NCC3CCCO3)cc3c2[nH]c2ccccc23)cc1 (centres undefined),-7.04*,-1.24,i,i,i,i
CCOC(=O)c1ccccc1-n1nnnc1C,i,0.25,i,i,i,i
CC(=O)C(=Nc1ccccc1Cl)NNc1ccc(Cl)cc1,-10.6*,-0.02,i,i,i,i
Cc1cc(C)n(-c2nc(N(C)C)nc(N(C)C)n2)n1,i,0.93,i,i,i,i
CC(=O)N1c2ccc(S(=O)(=O)NCC3CCC(C(=O)Nc4ccc(C)cn4)CC3)cc2CC1C (centres undefined),i,1.61,i,i,i,i
CCc1cc(-c2nc(N)ncc2-c2csc(C)n2)c(O)cc1OC,i,-2.67,i,i,i,i
CC(C)COP(=O)(OCC(C)C)C(Nc1ccccc1)c1ccc(F)cc1 (centres undefined),i,1.59,i,i,i,i
O=C(Nc1cccnc1)c1cccnc1Cl,i,0.43,i,i,i,i
